Compound activity deposited in PubChem by several laboratories.
Fh CTSL1 inh = blocks F. hepatica cathepsin L1 in PFM18AAP counter-screen. recombinant F. hepatica cathepsin L1, Z-Leu-Arg-MCA fluorescence. inhibition, % at 5.96 µM. hit rate 0.49% among 300,000;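 active = inhibition above the mean of all tested compounds plus 3 SD, set per screening campaign, cut at about 17% in these data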;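 also: 0% = plate median of test compound wells and 100% = 1 µM Z-Phe-Ala-diazomethylketone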
UCH37 inh = blocks the human deubiquitinase UCH37; purified proteasome/UCH37, Ub-AMC cleavage fluorescence; inhibition, % (concentration not given with the values); hit rate 0.33% among 330,000; AID 588478;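 active = mean inhibition over replicate wells above about 20%, limit read from the data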;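 also: 0% = compound-free wells with enzyme and 100% = wells lacking proteasome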
Target sequence (Q9Y5K5 whole entry, looked up): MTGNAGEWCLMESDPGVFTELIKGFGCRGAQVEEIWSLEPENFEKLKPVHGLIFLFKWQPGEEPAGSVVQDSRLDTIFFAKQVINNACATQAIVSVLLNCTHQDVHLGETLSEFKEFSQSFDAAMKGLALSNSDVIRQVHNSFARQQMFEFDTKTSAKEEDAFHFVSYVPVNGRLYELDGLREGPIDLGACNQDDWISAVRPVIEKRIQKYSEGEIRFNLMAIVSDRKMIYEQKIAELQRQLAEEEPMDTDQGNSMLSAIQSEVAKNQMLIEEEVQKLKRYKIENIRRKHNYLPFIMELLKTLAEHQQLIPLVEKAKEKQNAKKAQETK
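System: Proteasome-associated human UCH37 deubiquitinase; Input: 0.15 nM proteasome in added enzyme buffer; Also added: Ub-AMC substrate from 1 µM stock; Incubation: 30 min compound-proteasome preincubation then 25 min substrate reaction, room temperature; Detection: fluorescence, ex 355 nm, em 460 nm; Read-out: % inhibition of Ub-AMC cleavage fluorescence; Benchmarks: no-proteasome and no-compound wells.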
TDP2 inh = TDP2 (human) inhibition, absorbance primary screen; recombinant TDP2, T5PNP hydrolysis, p-nitrophenol absorbance 415 nm; hit rate 0.34% among 370,000; inhibition, % at 12.8 µM; O95551;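 active = inhibition above the mean of all tested compounds plus 3 SD, set per campaign, cut at about 25% in these data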;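 also: 0% = DMSO with enzyme and 100% = buffer with substrate but no TDP2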
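Incubation: 2 h at 37 °C; Test system: recombinant human TDP2; Quantity: enzyme 120 nM; Read-out basis: percent inhibition; Medium: 50 mM Tris-HCl pH 7.5 with Mg2+, KCl, DTT, BSA; Repeats: single replicate; Compound: 12.8 µM single point, 1% DMSO; Signal: epi absorbance; Reagent: 5 mM T5PNP chromogenic substrate; Benchmarks: no-enzyme high, DMSO-plus-enzyme low.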
HKDC1 inhibitor = HKDC1 (human) hexokinase inhibition | recombinant HKDC1, G6PDH/diaphorase resazurin coupled fluorescence | inhibition, % at 20 µM | hit rate 0.16% among 340,000 | AID 493160;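 active = inhibition above about 35% when tested at 20 µM, limit read from the data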;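 also: plate controls were DMSO wells with enzyme for no effect and DMSO wells lacking enzyme for full effect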
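Material – in-house recombinant HK5 (HKDC1) enzyme · Quantity – HKDC1 at 5 µg/mL · Buffer or medium – pH 8.0 Tris buffer with 10 mM MgCl2 · Reagent – glucose with 1 mM ATP · Dosing – single 20 µM dose · Times – reaction time 90 min, room temperature, protected from light · Technique – resorufin fluorescence at 613 nm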
GSTO1 counter = GSTO1 inhibition, counter-screen for RBBP9 inhibitors; AID 1974; hit rate 1.1% among 300,000; inhibition, % at 5.96 µM; recombinant GSTO1, activity-based probe fluorescence polarization;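 active = inhibition above the campaign mean inhibition plus 3 SD, cut at about 35% in these data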;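 also: 0% = GSTO1-1 with DMSO and 100% = wells lacking GSTO1-1 enzyme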
Target sequence (P78417 whole entry, looked up): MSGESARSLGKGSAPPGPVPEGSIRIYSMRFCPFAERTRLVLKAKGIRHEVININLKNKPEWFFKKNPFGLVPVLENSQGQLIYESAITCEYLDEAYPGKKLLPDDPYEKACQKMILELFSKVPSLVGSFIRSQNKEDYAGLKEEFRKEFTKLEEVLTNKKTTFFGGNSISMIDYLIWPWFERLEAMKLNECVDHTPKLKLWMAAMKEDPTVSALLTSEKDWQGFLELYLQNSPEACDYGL
PAD4 FP inh = inhibitors of human PAD4; Q9UM07; recombinant PAD4, RCA probe fluorescence polarization; inhibition, % at 6.36 µM; hit rate 0.41% among 330,000; AID 485272;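 active = percent inhibition above a cutoff equal to the mean of all tested compounds plus 3 SD, cut at about 15% in these data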;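 also: 0% = PAD4 with RCA probe and DMSO and 100% = probe without PAD4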
UCH37 reconfirm = reconfirmed inhibitor of human deubiquitinase UCH37; Proteasome-bound UCH37, Ub-AMC cleavage fluorescence; hit rate 27% among 480; inhibition, % at 20 µM; AID 624100; shares compounds with UCH37 inh;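 active = average inhibition over replicates above about 50%, so the earlier screening hit is confirmed, limit read from the data; inactive = the rest, counted as false positives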;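 also: based on cleavage rate fitted by regression over a 30 min kinetic read; 0% = proteasome plus Ub-AMC and 100% = Ub-AMC without proteasome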
TDP2 confirm = confirmation of human TDP2 inhibitors; shares compounds with TDP2 inh; recombinant human TDP2, absorbance read-out; inhibition, % at 12.8 µM; hit rate 22% among 1,100; AID 743263; in the data active = inhibition above about 25%;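 also: 0% = vehicle with enzyme and 100% = no enzyme buffer only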
The depositor's hits bear a star; i = inactive; . = no result shown. This is a sample that favours compounds with a hit; in the whole collection about 1.6% have one here.

SMILES	Fh CTSL1 inh	UCH37 inh	TDP2 inh	HKDC1 inhibitor	GSTO1 counter	PAD4 FP inh	TDP2 confirm	others
Cc1ccc(CNC(=O)COC(=O)c2nc(-c3ccccc3)oc2C)cc1	.	1.5	-3.6	-0.3	.	1.0	.
CN1C(=O)C(=Cc2ccccc2Oc2ccc(Cl)c(F)c2)C(=O)N(C)C1=O	-1.1	4.0	25.1*	6.8	6.0	4.1	6.9
Cc1cc(C)cc(N2C(=O)NC(=O)/C(=C\c3cc(C)n(C)c3C)C2=O)c1	1.2	1.0	6.5	-5.5	0.7	-3.0	.
CN1C(=O)NC(=O)/C(=C/c2ccc([N+](=O)[O-])s2)C1=O	-0.4	.	24.9*	4.6	32.7	-1.6	20.8
COC(=O)C1=C(c2cccc(C#N)c2)C[C@@H]2CC[C@H]1N2C(=O)NCc1cccc2ccccc12	.	46.5*	-3.6	3.4	.	0.8	.	UCH37 reconfirm=12.8
CN1CCN(c2ccc(N)cc2)CC1	-0.2	5.0	-4.2	-1.7	12.2	-2.2	.
CN1C(=O)C(=Cc2ccc(N3CCOCC3)o2)C(=O)N(C)C1=O	3.2	30.2*	0.8	8.2	2.0	0.2	.	UCH37 reconfirm=24.2
CCC(C)NC(=O)c1c(N)n(CCCOC)c2nc3ccccc3nc12 (configuration not stated)	1.7	i	67.4*	9.6	61.1*	-5.0	17.0
COCCCn1c(N)c(C(=O)Nc2sc3c(c2C(=O)OC)CCCC3)c2nc3ccccc3nc21	0.5	6.1	34.8*	-5.2	3.4	-7.2	3.8
O=C1NC(=O)C(Cc2ccccc2)(Cc2ccccc2)C(=O)N1	.	.	4.6	7.4	.	.	.
CN1C(=O)C(Cc2cccc3ccccc23)C(=O)N(C)C1=O	-2.3	40.3*	.	15.7	28.3	-1.4	.	UCH37 reconfirm=1.6
N#CCC[C@@H]1CC[C@]2(CCCN(Cc3ccncc3)C2)O1	.	.	8.1	.	.	.	.
CCN1CCN(c2ccc(N)cc2)CC1	-1.4	1.3	32.5*	2.6	-2.0	-5.1	6.3
Cc1cc(OCC(=O)NCc2ccncc2)c2c3c(c(=O)oc2c1)CCC3	0.2	-42.3	25.9*	-0.2	-2.8	-3.4	5.0
CCCCCc1nc2ccccc2c(=O)n1-c1ccccc1[N+](=O)[O-]	-2.1	-1.8	-9.6	-6.5	0.0	1.3	.
O=c1[nH]c(O)c(N=Nc2ccc3c(c2)OCCO3)c(=O)[nH]1	-0.2	13.0	2.1	-12.5	-5.1	0.5	.
O=C1NC(=O)N(c2ccc3c(c2)OCO3)C(=O)/C1=C\c1ccc(N2CCCCC2)o1	6.7	28.7*	0.7	-14.2	-1.7	-3.5	.	UCH37 reconfirm=43.8
C=CCCC(NC(=O)OCc1ccccc1)P(=O)(Oc1ccccc1)Oc1ccccc1 (configuration not stated)	.	.	2.5	.	.	.	.
COc1ccccc1CN1CCN(C(=O)COc2ccc3ccccc3c2)CC1	2.8	.	25.4*	3.2	2.4	-1.9	6.3
CC(C)(C)n1nnnc1C1CN=C(c2ccccc2)c2ccccc2N1 (configuration not stated)	.	.	-0.4	.	.	.	.
O=C(N=Nc1c(O)[nH]c(=O)[nH]c1=O)C1COc2ccccc2O1 (configuration not stated)	0.3	32.0*	3.7	3.3	33.0	-4.7	.	UCH37 reconfirm=5.0
CCCN(CCC)C(=O)Cc1c(-c2ccc(Cl)cc2)nc2c(Cl)cc(Cl)cn12	-2.1	3.3	5.3	1.0	5.2	0.7	.
O=P(C(Cl)Cl)(N1CCOCC1)N1CCOCC1	-3.8	0.4	30.1*	-5.8	8.3	-3.8	4.4
O=[N+]([O-])c1ccccc1CNCCc1c[nH]c2ccccc12	-0.5	1.6	25.0*	-6.6	5.0	-2.4	5.6
CCOc1ccc(N2C(=O)/C(=C/c3ccco3)C(=O)NC2=S)cc1	3.6	29.4*	.	81.1*	-22.8	-12.9	.	UCH37 reconfirm=99.2*
SMILES	Fh CTSL1 inh	UCH37 inh	TDP2 inh	HKDC1 inhibitor	GSTO1 counter	PAD4 FP inh	TDP2 confirm	others
O=C(c1ccco1)N1CCN(S(=O)(=O)c2cccc([N+](=O)[O-])c2)CC1	-2.1	0.2	8.8	-8.0	11.4	-5.0	.
COC(=O)[C@H]1C[C@@]2(C)c3ccccc3N[C@H]2N1	.	.	-11.0	.	.	.	.
CCCCn1c(NC(=O)c2ccc(Br)o2)c(C(=O)OCC)c2nc3ccccc3nc21	1.7	.	64.7*	13.6	89.8*	71.8*	72.7*
C[C@H](NC(=O)OCc1ccccc1)[P+](=O)O	.	.	0.5	.	.	.	.
O=c1[nH]c(=S)n(-c2ccc(Br)cc2)c(O)c1C=Nc1ccc(N2CCOCC2)cc1	-1.1	5.7	-3.4	-3.5	33.3	-10.6	.
O=C(NCCN1CCC2(CC1)C(=O)NCN2c1ccccc1)c1ccc(F)c(F)c1	.	.	5.0	.	.	.	.
CC(=O)N/C(=C\c1ccccc1)C(=O)OC(C)C(=O)c1ccccc1 (configuration not stated)	2.2	1.7	2.3	-4.7	11.5	-1.8	.
